SUMO1-SIM PPI: SUMO1-SIM interaction modulation | P63165 | inhibition, % at 20 µM | SUMO1 binding to a labelled peptide, TR-FRET, 1 h | 360,000 compounds, 0.33% hits; in the data active = inhibition above about 37%
Target sequence (P63165 whole entry, looked up): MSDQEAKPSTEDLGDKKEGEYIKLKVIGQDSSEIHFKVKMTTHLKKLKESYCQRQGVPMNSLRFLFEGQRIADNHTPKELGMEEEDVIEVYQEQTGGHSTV
LMPTP block: blocks human LMPTP phosphatase | P24666 | recombinant LMPTP-A, OMFP fluorogenic substrate, fluorescence intensity | inhibition, % at 20 µM | 360,000 compounds, 0.22% hits | AID 651560;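 active = compounds that cut the enzyme signal by at least half of the control window in the single-dose screen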;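 note: plate controls were DMSO wells with enzyme plus substrate for no effect and substrate without enzyme for full effect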
Target sequence (P24666 whole entry, looked up): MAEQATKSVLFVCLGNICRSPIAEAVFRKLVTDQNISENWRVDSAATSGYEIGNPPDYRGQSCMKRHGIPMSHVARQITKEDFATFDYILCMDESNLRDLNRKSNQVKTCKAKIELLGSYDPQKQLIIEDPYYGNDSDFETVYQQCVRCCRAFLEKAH
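Test system: LMPTP-A phosphatase enzyme; input: 0.625 nM LMPTP-A final; reagent: OMFP substrate, 400 µM final; compound dosing: 20 µM single dose, 3% DMSO; incubation: 50 min dark incubation at room temperature; measured by: endpoint fluorescence intensity from OMFP dephosphorylation; measure: % inhibition relative to no-enzyme and uninhibited control wells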
GRK2 aptamer HTS: blocks RNA aptamer binding to human GRK2 | 330,000 compounds, 0.59% hits | bead flow cytometry, FAM-aptamer displacement from GRK2 | P25098 | AID 488847 | inhibition of aptamer binding, % at 10 µM;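 active = inhibition of aptamer binding above 40%, roughly 3 SD of noise, on plates passing a quality check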;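 note: median bead fluorescence of bound FAM aptamer so fluorescent compounds give negative values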
Scp1 inh: inhibitors of human Scp-1 phosphatase; Q9GZU7; Recombinant Scp1, phosphopeptide, malachite green phosphate absorbance; inhibition, % at 20 µM; 340,000 compounds, 0.88% hits;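 active = inhibition above about 50% at 20 µM, limit read from the data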;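 note: plate controls were DMSO wells with enzyme for no effect and wells lacking enzyme for full effect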
Target sequence (Q9GZU7 76-261 limits assumed): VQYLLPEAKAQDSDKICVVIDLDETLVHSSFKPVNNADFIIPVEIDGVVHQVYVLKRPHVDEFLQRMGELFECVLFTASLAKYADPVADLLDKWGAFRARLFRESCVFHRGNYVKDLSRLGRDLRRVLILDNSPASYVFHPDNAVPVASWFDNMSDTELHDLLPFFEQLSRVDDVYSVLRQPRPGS
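Material – SCP-1 phosphatase catalytic domain, residues 76-261 · Buffer or medium – Acidic Tris acetate buffer with magnesium and detergent · Also added – Phospho 17-mer peptide substrate · Compound – single 20 µM dose, 1% DMSO · Times – 45 min room-temperature reaction, 5 min colour, 30 min stabiliser · Technique – Phosphate-binding colour reagent, absorbance read at 630 nm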
STEP block: STEP (human) phosphatase inhibition | P54829 | recombinant STEP, OMFP fluorogenic substrate, fluorescence | inhibition, % at 20 µM | 360,000 compounds, 0.25% hits | AID 588621;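 active = inhibition at 20 µM, scaled per plate between control wells, above about 37%, limit read from the data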;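 note: 0% = DMSO with enzyme and substrate and 100% = substrate only without enzyme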
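System: STEP (striatal-enriched tyrosine phosphatase) enzyme, cell-free; medium: Bis-Tris pH 6.0 buffer with DTT, detergent; dosing: 20 µM, 1% DMSO; times: reaction 20 min, ambient temperature; detection: fluorescence, 480/540 nm; read-out basis: normalized % inhibition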
DNMT1 inh: blocks human DNA methyltransferase DNMT1. P26358. DNMT1 molecular beacon, Hinp1I cleavage, fluorescence. inhibition (reported as % activation of signal), % at 10 µM. 360,000 compounds, 0.83% hits. AID 588458; in the data active = inhibition above about 50%
* hit, by the source's call; nt = not tested or not shown. A selection: hits, their analogues and other compounds. The true share with any hit is near 2.1%.

SMILES	SUMO1-SIM PPI	LMPTP block	GRK2 aptamer HTS	Scp1 inh	STEP block	DNMT1 inh
O=C(O)/C(=C\c1ccc(Cl)c([N+](=O)[O-])c1)c1ccc(S(=O)(=O)N2CCCCC2)s1	9.1	1.5	2.0	8.1	-0.6	-18.1
CCCn1c(Nc2ccccc2C)nc2ccccc21	1.0	12.6	3.0	-0.7	-0.1	-0.9
Cc1cc(C)n2nc3nc(N4CCCCC4)nc(-c4ccco4)c3c2n1	11.4	31.9	18.0	42.6	4.4	53.9*
O=C(Nc1ccc(F)cc1)C(c1ccncc1)N1CCN(c2cccc(C(F)(F)F)n2)CC1 (stereo not given)	3.8	2.3	nt	nt	nt	nt
Cc1c(C(=O)Nc2ccc(F)cc2)cn2c(nc3ccccc32)c1C#N	1.2	-2.0	0.0	-4.0	0.7	23.8
COc1ccccc1NC(=S)N(CCCN1CCOCC1)Cc1cn(C)c2ccccc12	-2.8	-3.8	0.0	-3.7	8.1	-13.4
O=C(/C=C/c1ccc(Cl)c([N+](=O)[O-])c1)Nc1ccc(NC(=O)c2ccco2)cc1	0.8	1.1	nt	-1.2	-0.3	10.5
CC1CCN(C(=O)COC(=O)/C=C/c2ccc(Br)o2)CC1	-13.0	8.3	0.0	-3.6	0.8	22.6
CC(=O)C1CCC2C3CC=C4CC(SC(=N)N)CCC4(C)C3CCC12C (stereo not given)	-54.1	62.7*	nt	17.0	4.7	4.7
COCCNc1nc(NCc2ccc(C(C)C)cc2)c2sccc2n1	1.4	50.7*	nt	nt	2.1	1.8
Cc1cc(C)n2nc3ccccc3c2n1	-1.2	-1.0	1.0	-4.6	1.5	8.6
O=C(COc1ccccc1)NC1C(=O)N2C(C(=O)O)=C(Cl)CSC12 (stereo not given)	4.4	-1.5	2.0	40.3	5.2	1.1
COC(=O)c1c(Sc2ccccc2)c2ccccc2n1C	3.1	0.3	0.0	61.3*	-2.4	3.8
Cc1cc(C)cc(C(O)c2ncc(-c3ccc(C(F)(F)F)cc3)[nH]2)c1 (stereo not given)	4.4	2.1	nt	nt	-2.2	-14.8
O=C(COC(=O)CCC(=O)c1ccc(F)cc1)Nc1ccc2[nH]c(=O)[nH]c2c1	39.0*	0.4	0.0	-3.5	-1.3	-0.3
O=C(NCCN1CCCC1)c1ccc(Cn2c(=S)[nH]c3cc4c(cc3c2=O)OCO4)cc1	4.6	54.3*	0.0	0.4	3.7	33.1
O=C(COC(=O)Cc1ccc(F)cc1)Nc1ccc2[nH]c(=O)[nH]c2c1	73.7*	-0.5	0.0	-3.9	0.0	-2.1
Cn1c(SCC(=O)Nc2ccc3nc(SCC(=O)N4CCCC4)sc3c2)nnc1-c1ccc(N)cc1	63.1*	31.0	nt	64.8*	6.5	23.9
C/C(=N\NC(=O)c1cc2ccccc2cc1O)c1cc2ccccc2o1	2.2	9.1	1.0	90.2*	11.3	-15.3
Cc1cccc(NCc2ccc(N(C)C)cc2)n1	-1.2	-0.4	11.0	-5.0	-1.8	60.4*
C/C(=N\Nc1nc(C)cc(C)n1)c1ccc(N2CCOCC2)cc1	-9.6	-0.5	2.0	-3.0	-0.2	-1.9
COC(=O)/C=C1\OCc2c(F)cccc21	-1.3	-0.3	nt	nt	nt	nt
CC(C)Nc1ccc(Nc2ccnc3cc4ccccc4cc23)cc1	-68.8	22.2	0.0	-4.0	3.8	65.9*
CCOC(=O)c1sc(NC(=O)c2cc(-c3ccc(C)cc3)nc3ccccc23)c(C#N)c1C	4.4	1.9	0.0	-10.8	9.5	-22.9
CN1CCN(C(=O)c2ccc3c(=O)n(CCc4ccccc4)c(=S)[nH]c3c2)CC1	41.1*	-7.0	0.0	-2.6	-0.3	0.7
SMILES	SUMO1-SIM PPI	LMPTP block	GRK2 aptamer HTS	Scp1 inh	STEP block	DNMT1 inh
CN=c1scc(-c2ccccc2F)n1/N=C/c1ccc(O)c(O)c1O	-13.9	56.6*	nt	21.8	7.5	-10.1
Oc1ccc2ccccc2c1-c1sc(Nc2ccccc2)n[n+]1-c1ccc(F)cc1	-23.3	2.0	0.0	-0.2	-7.9	33.7
Cc1cc(OC(=O)c2ccccc2Br)c([N+](=O)[O-])c(=O)[nH]1	-0.3	-1.8	3.0	-6.6	1.4	4.5
O=C(Nc1cccc(OC(F)(F)F)c1)c1cccc2c(-c3cccnc3)coc12	0.2	6.2	nt	nt	3.8	6.8
CCOc1ccccc1/C=C/c1nc2ccccc2[nH]c1=O	-10.4	1.8	2.0	-7.0	1.4	81.0*
O=C(Nc1ccc(Nc2ccncc2)cc1)c1ccc(Nc2ccnc3ccc([N+](=O)[O-])cc23)cc1	127.8*	77.8*	nt	0.4	85.3*	-70.3
Cc1cccc([C@@H]2[C@@H]3C(=O)N(Cc4ccccc4)C(=O)[C@@H]3[C@]3(C)C(=O)N(c4ccc(C(F)(F)F)cc4)C(=O)N23)c1	-0.6	0.9	0.0	-8.6	1.9	-14.2
O=C(NNC(=O)c1cc2cc(Br)ccc2oc1=O)c1ccc(O)cc1O	-16.9	53.6*	4.0	60.1*	48.9*	3.5
CC[C@@H]1CC2=C(C(=O)OC(C)(C)O2)[C@H](c2ccc(F)cc2)O1	0.4	-1.1	nt	nt	1.4	5.9
O=C(Nc1cc([N+](=O)[O-])ccc1O)c1cccc([N+](=O)[O-])c1	-14.9	0.5	0.0	-2.4	4.4	-1.7
O=C(Nc1nc(-c2ccccn2)cs1)c1ccco1	22.6	5.7	5.0	-4.7	4.0	13.2
CCCN1CCN(CC(=O)Nc2nnc(CC)s2)CC1	-2.6	2.5	8.0	0.5	4.2	-4.4
CCCCNC(=O)C[C@@H]1C[C@@]2(C(=O)OC)CCCCC=C2N(CCC2=CCCCC2)C1=O	4.9	0.2	nt	nt	nt	nt
COc1cc(-c2nnc(SCc3cc(=O)oc4cc(O)c(O)cc34)o2)cc(OC)c1OC	29.6	62.6*	20.0	72.8*	17.3	63.6*
CCN1C(=O)[C@H]2[C@H]3CN=C(SCc4ccccc4)N3[C@@](Cc3ccccc3)(C(=O)OC)[C@H]2C1=O	3.2	-1.5	2.0	6.5	1.1	1.4
CN(C)c1ccc(C=Cc2nccc3ccccc23)cc1	-63.2	1.7	nt	nt	-91.4	68.7*
COc1ccc(-c2cc(=O)oc3cc(OCC(=O)Nc4ccccn4)ccc23)cc1	43.4*	5.5	0.0	-8.6	-0.3	-3.8
CCC1=NNc2cccc3c(OC)ccc1c23	nt	nt	81.0*	nt	nt	nt
CCOP(=O)(OCC)C(NC(=O)C(F)(F)F)c1ccccc1 (stereo not given)	0.7	-1.0	64.0*	-1.8	-6.4	0.7
CCN(CC)c1ccc(C(=O)OCC(=O)Nc2cc(C)on2)cc1	4.4	0.4	0.0	8.5	0.5	1.3
C[C@H](CO)N1C[C@H](C)[C@H](CN(C)S(C)(=O)=O)Oc2c(cccc2N(C)C)C1=O	-0.4	-2.1	1.0	-1.3	-2.9	1.0

Compound activity as filed in PubChem BioAssay.
